Bioassay records from PubChem BioAssay.
MC4R antagonist: human MC4R antagonism in cAMP assay; P32245; MC4R-expressing cells, MTII-stimulated cAMP, LANCE TR-FRET; inhibition, % at 6.5 µM; 360,000 tested, 0.48% active; AID 540295;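 active = inhibition above its plate's cutoff, the mean of tested wells on that plate plus 3 SD, cut at about 29% in these data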;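 note: 0% = Melanotan II alone and 100% = Melanotan II plus saturating MCL0020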
Target sequence (P32245 whole entry, looked up): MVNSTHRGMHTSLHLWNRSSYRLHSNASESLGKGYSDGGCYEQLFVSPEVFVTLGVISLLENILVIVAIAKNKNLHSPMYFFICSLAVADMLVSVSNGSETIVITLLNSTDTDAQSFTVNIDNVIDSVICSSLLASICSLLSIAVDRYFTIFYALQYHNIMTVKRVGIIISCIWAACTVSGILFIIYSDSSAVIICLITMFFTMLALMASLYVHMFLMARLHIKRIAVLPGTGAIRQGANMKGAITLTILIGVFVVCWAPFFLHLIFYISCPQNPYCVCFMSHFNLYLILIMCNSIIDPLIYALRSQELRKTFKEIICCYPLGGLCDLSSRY
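System: U2OS cells stably expressing human melanocortin 4 receptor (MC4R). Reagent: Melanotan II challenge after compound preincubation. Doses: 6.5 µM. Times: 30-min compound, 1-h challenge, 1-h detection, room temperature. Measured by: TR-FRET with Eu-cAMP and labeled anti-cAMP, 671 nm. Replicates: singlicate.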
TLR4 MyD88 comp: TLR4-MyD88 interaction inhibition in cells; inhibition, % at 8.4 µM; HeLa CL3-4 TLR4/MyD88 BLA complementation, FRET ratio; 200,000 tested, 0.18% active; O00206+Q99836; in the data active = inhibition above about 25%;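 note: 0% = vehicle and 100% = reference inhibitor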
NOD2-RIPK2 inh: blocks binding of human NOD2 to RIPK2 | O43353 | CHO BLA complementation NOD2-RIPK2, CCF4 ratio | inhibition, % at 4.98 µM | 360,000 tested, 0.38% active; in the data active = inhibition above about 21%;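 note: 0% = vehicle only and 100% = reference blocker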
NTR1 ag: activates human neurotensin receptor 1. NTR1-U2OS beta-arrestin-GFP spot imaging, agonist mode. activation, % at 20 µM. 330,000 tested, 0.17% active. P30989;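 active = activation at or above 40% of the spot to cytoplasm intensity ratio, with at least 20 cells analyzed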;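 note: 0% = DMSO without peptide and 100% = 100 nM NTR1 peptide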
TLR9-MyD88 inh: blocks human TLR9 binding to MyD88; inhibition, % at 4.98 µM; CHO BLA complementation TLR9-MyD88, CCF4 FRET ratio; 340,000 tested, 0.21% active; Q9NR96+Q99836;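 active = inhibition above the mean over all tested compounds plus 3 SD, cut at about 21% in these data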;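 note: 0% = DMSO only wells and 100% = clavulanate BLA inhibitor control wells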
MC4R ag barr: agonists of human melanocortin 4 receptor (MC4R) beta-arrestin; 360,000 tested, 0.98% active; activation, % at 8.9 µM; U2OS MC4R beta-arrestin complementation, luminescence; percent of melanotan II response, DMSO zero; P32245;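 active = activation above a per-plate cutoff, the mean activation of sample wells on that plate plus 3 SD, cut at about 8% in these data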
An asterisk follows results filed as active; · = no result shown. Compounds with a hit are over-represented: about 1.9% of the library has one in this group of screens.

SMILES	MC4R antagonist	TLR4 MyD88 comp	NOD2-RIPK2 inh	NTR1 ag	TLR9-MyD88 inh	MC4R ag barr
Cc1ccc(NCCCn2cnc(C(=O)Nc3ccc(C)c(C)c3)n2)cc1C	11.3	·	-2.9	·	-8.2	7.6
COc1ccc(N2C(=S)N=C(Nc3ccccc3)C23CCCCC3)cc1	19.6	1.5	-2.2	-0.3	-0.7	13.9*
c1ccc(-c2ccc(C3=Nn4c(nnc4-c4cc(-c5ccccc5)n[nH]4)SC3)cc2)cc1	0.4	1.7	2.0	10.4	1.2	9.7*
CCCS(=O)(=O)NC(=O)C1(C)CCN(C(=O)c2c(-c3ccccc3)noc2C)C1 (stereo not drawn)	6.5	·	-8.4	·	·	-0.5
N#C/C(=C/c1ccc(N2CCOCC2)o1)c1ccc(Br)cc1	7.5	16.3	25.2*	-2.4	6.3	-0.8
N#C/C(=C/c1ccc(N2CCCCCC2)o1)c1cccc(F)c1	10.5	18.5	12.8	-4.1	3.7	8.7*
C/C(=N\Nc1nc2ccccc2[nH]1)c1ccc([N+](=O)[O-])cc1	-3.2	·	1.1	2.4	2.3	9.5*
CCOc1cc(C)c(S(=O)(=O)Nc2ccc(F)cc2)cc1C	19.6	2.8	0.4	4.7	4.7	15.7*
Cc1ccccc1OCC(=O)Nc1cccc(C(=O)O)c1	0.3	12.7	-3.1	·	3.8	-2.4
CCOc1ccc(N2C(=O)CN(CC(=O)OC)C2=S)cc1	10.6	-8.4	-4.2	1.9	-1.7	-1.5
O=S(=O)(NC1CC1)c1ccc(S(=O)(=O)N2CCCC3(CCCCC3)C2)cc1	10.3	-4.2	8.0	2.5	-1.2	9.8*
Cc1cccc(Nc2nc(-c3ccc(O)cc3O)cs2)n1	11.6	·	12.1	11.2	-3.2	9.4*
CC(C)NC(=O)C1(C)CCN1CCC(=O)c1ccccc1 (stereo not drawn)	9.1	·	-2.5	·	·	0.9
CCOC(=O)C1=C(CSc2nccn2C)NC(=O)NC1c1ccc2c(c1)OCO2 (stereo not drawn)	4.5	-7.7	-1.4	-1.4	7.2	9.2*
C#CCOCCOCCOCCNc1nc(N2CCN(C(=O)CCCCCCCCCCNC(=O)[C@H](CCCCN)n3cc(C[C@@H](C)CC)nn3)CC2)nc(N2CCN(C(=O)CCCCCCCCCCNC(=O)[C@@H]([C@H](C)O)n3cc(C)nn3)CC2)n1	43.9*	·	34.8*	3.7	15.4	-0.6
COc1ccc(C=O)cc1COc1ccc(Cl)cc1[N+](=O)[O-]	-7.4	-6.8	1.4	2.6	-0.8	9.9*
COc1ccc(OC)c(C(=O)Cn2nnc(-c3ccc(N4CCOCC4)cc3)n2)c1	13.8	·	-11.6	-0.1	-7.5	9.3*
N#C/C(=C\c1ccc(N2CCOCC2)o1)c1ccccc1	4.9	14.1	12.6	-0.4	10.8	2.1
CCOc1cc(/C=N/NC(N)=S)cc(Br)c1OCc1ccccc1C	4.7	-4.3	-5.0	42.1*	-3.0	3.4
CCN(CC)c1ccc(NC(=O)CSc2nc(C3CC3)nc3ccccc23)cc1C	-16.1	·	-8.2	1.0	-2.0	8.9*
O=C(O)/C=C/C(=O)Nc1ccc(Oc2ccccc2)cc1	7.0	·	-7.9	0.7	-2.1	-1.4
O=C(c1ccc(S(=O)(=O)N2CCCCC2)cc1)N1CCN(c2ccccc2)CC1	0.2	-10.4	-5.5	1.2	1.2	-3.9
Cc1ccccc1OCC(O)CN1CCN(CC(O)COc2ccccc2C)CC1 (stereo not drawn)	9.5	-6.7	-0.4	-0.6	-5.2	-1.2
CCOc1ccc(NC(=O)/C(C#N)=C\c2ccc(N3CCCC3)c(C)c2)cc1	0.2	·	3.1	·	9.3	13.2*
COC(=O)c1ccc2c(=O)[nH]c(CN3c4ccccc4CC3C)nc2c1 (stereo not drawn)	1.1	16.6	2.1	0.5	9.0	-1.6
SMILES	MC4R antagonist	TLR4 MyD88 comp	NOD2-RIPK2 inh	NTR1 ag	TLR9-MyD88 inh	MC4R ag barr
COCCNC(=O)C1(C)CCN(C(=O)c2cc(-c3ccccc3)cs2)C1 (stereo not drawn)	-1.4	·	-4.6	·	·	-0.9
C/C(CC(=O)Nc1ccccn1)=N\NC(=O)c1cccc(C)c1	33.6*	-1.9	-15.8	1.1	-2.2	1.2
CSc1cccc(NC(=O)C(=O)NCc2ccccc2)c1	-3.9	·	-11.8	0.5	·	8.7*
CC[C@H](C)Cc1cn([C@@H](CCCN=C(NC(=O)OC(C)(C)C)NC(=O)OC(C)(C)C)C(=O)NCCCCCCCCCCC(=O)N2CCN(C(=O)OC(C)(C)C)CC2)nn1	24.0	·	-6.5	44.9*	-1.9	0.4
COc1cc(NC(=O)C2CC(c3ccccc3Cl)=NO2)cc(OC)c1OC (stereo not drawn)	15.0	·	-3.5	-0.5	-12.6	0.9
O=c1[nH]nc2c3ccccc3occ1-2	·	·	-3.7	·	·	·
CC(C)C(NS(=O)(=O)c1ccccc1F)C(=O)OCC(=O)NCc1ccco1 (stereo not drawn)	4.5	·	0.1	0.6	0.7	-2.3
C=CCc1ccccc1OCC(O)CN1CCN(c2ccc(OC)cc2)CC1 (stereo not drawn)	22.2	6.1	4.3	2.7	0.8	8.7*
CCCN(CCC)Cc1c(C(=O)N/N=C/CCc2ccccc2)nnn1-c1nonc1N	8.8	·	-0.8	2.1	-1.1	9.2*
COc1ccc(NC(=O)/C(C#N)=C\c2ccc(N3CCOCC3)o2)cc1	-4.9	-11.8	3.5	-2.3	6.3	-1.2
CCCCNC(=O)C1(C)CCN1C(=O)c1cc(F)ccc1C (stereo not drawn)	-6.3	·	7.2	·	·	-0.4
CC(OC(=O)CC(C)c1ccccc1)C(=O)Nc1ccc(Cl)cn1 (stereo not drawn)	0.4	·	10.8	-0.8	-7.5	-2.6
CCCCN(Cc1ccco1)C(=O)c1cc2c(=O)[nH]c3ccc(C)cc3c2s1	7.9	-1.4	1.1	29.0	-8.6	36.3*
CCOC(=O)Cn1c(=N)n(CCOc2ccc3ccccc3c2)c2ccccc21	-5.2	2.6	15.2	9.5	2.7	9.6*
O=C(NCc1ccc2c(c1)OCO2)c1c(-c2ccccc2)sc2ccccc12	7.4	·	-3.9	-0.2	0.4	21.0*
COc1cccc(-c2sc3ccccc3c2-c2ccc(OCCN3CCCCC3)cc2)c1	16.7	·	3.8	14.0	3.1	18.0*
Cc1ccc2c(CN3CCN(c4ccc(Cl)c(Cl)c4)CC3)cc(=O)oc2c1	·	·	-13.0	·	·	·
CC1Sc2ccc(S(=O)(=O)CCC(=O)N3CCN(c4cccc(Cl)c4)CC3)cc2NC1=O (stereo not drawn)	-0.4	·	5.6	1.1	8.1	-1.6
CCOc1ccc(CCNC(=O)CS(=O)Cc2nc(-c3ccccc3C)oc2C)cc1OCC (stereo not drawn)	3.0	·	-8.5	-0.3	2.1	-2.0
COc1cccc(-c2sc3ccc(OC)cc3c2-c2ccc(OCCN3CCCC3)cc2)c1	11.0	·	8.9	8.3	-1.0	27.3*
Cc1cc(OCc2nnc(SC(C)C(=O)O)n2-c2ccccc2)ccc1Cl (stereo not drawn)	4.0	·	-5.7	0.3	4.6	-2.0
COc1cccc2sc(N(CCCN(C)C)C(=O)c3ccc(S(=O)(=O)N4CCc5ccccc5C4)cc3)nc12	-4.2	·	12.7	3.5	3.0	9.0*
COc1ccc([C@H]2CC(=O)C=C(c3ccc(C)c([N+](=O)[O-])c3)C2)cc1	1.7	·	3.6	2.3	10.6	0.1
CC1CN(Cc2cc(=O)oc3cc(O)c(Cl)cc23)CC(C)O1 (stereo not drawn)	-0.2	·	-8.6	0.4	-20.6	-2.6
